# Experimental data taken from ChEMBL document CHEMBL1136574, “Organic phenyl arsonic acid compounds with potent antileukemic activity” (Bioorg Med Chem Lett, 2003).
# Key:
# [1] = system: NALM-6; assay: Antileukemic activity against human leukemia NALM-6 (B-lineage ALL) cell line; format: functional, cell-based
# How it was run: (§1)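 Cells treated with compounds in 96-well plates, incubated 48 h at 37 °C; cytotoxicity read by MTT assay; IC50 values calculated by curve fitting.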
# [2] = system: MOLT-3; assay: Antileukemic activity against human leukemia MOLT-3(T-lineage ALL) cell line; format: functional, cell-based; how it was run: as §1
Structure (SMILES),IC50 [1] [µM],IC50 [2] [µM]
Nc1ccc([As](=O)(O)O)cc1 [ARSANILIC ACID],> 100,
CSc1nccc(Nc2ccc(/N=N/c3ccc([As](=O)(O)O)cc3)cc2)n1,6.1,4.1
COc1cc2ncnc(Nc3ccc([As](=O)(O)O)cc3)c2cc1OC,> 100,> 100
O=[As](O)(O)c1ccc(/N=N/c2ccc(Nc3nc(C(Cl)(Cl)Cl)nc4ccccc34)cc2)cc1,1.1,2
CSc1nccc(Nc2ccc([As](=O)(O)O)cc2)n1,5.6,9.1
O=[As](O)(O)c1ccccc1Nc1nc(C(Cl)(Cl)Cl)nc2ccccc12,> 100,> 100
CSc1nccc(Nc2ccccc2[As](=O)(O)O)n1,1.5,2.3
O=[As](O)(O)c1ccc(/N=N/c2ccc(Nc3[nH]cnc4ncnc3-4)cc2)cc1,22.5,21.6
COc1cc2ncnc(Nc3ccccc3[As](=O)(O)O)c2cc1OC,46.6,55.6
O=[As](O)(O)c1ccc(Nc2nc(C(Cl)(Cl)Cl)nc3ccccc23)cc1,> 100,> 100
COc1cc2ncnc(Nc3ccc(/N=N/c4ccc([As](=O)(O)O)cc4)cc3)c2cc1OC,16.9,13.9
